V-ATPase pHluor: regulators of yeast V-ATPase proton transport; S. cerevisiae, pHLuorin cytosolic pH fluorescence; response, % at 10 µM; 350,000 tested, 0.37% active; in the data active = response mostly above about 7.3%, no sharp cut-off; inactive = mostly below about 5.4%; note: actives read high
CHOP inh: blocks CHOP induction under ER stress | CHO-K1 CHOP-promoter luciferase, tunicamycin-induced, 15-18 h | inhibition, % at 10 µM | 220,000 tested, 3.8% active | AID 2732;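 active = compounds that reduced the stress-induced luciferase reporter signal by more than about 70% of percent inhibition, limit read from the data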;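 note: 0% = tunicamycin plus vehicle and 100% = wells without tunicamycin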
Tb MetRS inh: blocks T. brucei methionyl-tRNA synthetase activity. purified T. brucei MetRS, ATP depletion, Kinase-Glo luminescence. inhibition, % at 11.9 µM. 360,000 tested, 0.4% active;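 active = inhibition above a per-plate cutoff of the control wells' mean inhibition plus 3 SD, cut at about 5.5% in these data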;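 note: 0% = DMSO wells median and 100% = median of wells with control inhibitor compound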
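Material: parasite MetRS enzyme / Replication: singlicate, one well per compound / Signal: luminescence of leftover ATP / Schedule: 2 h aminoacylation at 25 °C after 15 min preincubation / Medium: HEPES-MgCl2-KCl buffer plus DTT, spermine, BSA, pyrophosphatase / Doses: 11.9 µM single point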
UPR CHOP act: activators of apoptotic arm of unfolded protein response (CHOP). CHO-CHOP luciferase reporter, UPR activation, luminescence; percent of tunicamycin response over DMSO baseline. activation, % at 10 µM. 330,000 tested, 0.34% active. AID 449763;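 active = at 10 µM dose, activation of 40% or more, normalized to positive control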;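 note: 100% = tunicamycin at 10 µg/mL and 0% = DMSO alone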
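System: CHO-CHOP luciferase reporter cell line | Buffer or medium: F12 medium containing 10% fetal bovine serum | Doses: One dose, 10 µM in 0.5% DMSO | Times: 6 h compound exposure at 37 °C after overnight seeding | Signal: Luciferase luminescence | Read-out: % activation vs tunicamycin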
UPR XBP1 act: adaptive UPR (XBP1) activation | CHO-XBP1 luciferase reporter, IRE1-XBP1 UPR activation, luminescence; percent of tunicamycin response, DMSO as zero | 330,000 tested, 0.33% active | activation, % at 20 µM | AID 463104;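 active = versus positive control, 20 µM dose yields 30% or more activation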;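 note: 100% = tunicamycin at 10 µg/mL and 0% = DMSO only wells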
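Material – CHO cell line with stable XBP1 luciferase reporter · Buffer or medium – F12 plus 10% FBS · Compound – single point, 20 µM final compound, 1% DMSO · Schedule – 16-18 h cell attachment at 37 °C, then 6 h compound exposure · Signal – Steady-Glo luminescence read · Benchmarks – high control tunicamycin 10 µg/mL final, low control DMSO vehicle only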
CHOP confirm: confirmation of CHOP induction inhibitors | shares compounds with CHOP inh | CHO-CHOP promoter luciferase reporter, tunicamycin-induced, luminescence | inhibition, % at 10 µM | 2,100 tested, 45% active | AID 504437;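 active = mean of three repeat readings of reporter signal inhibition above a set limit, cut at about 70% in these data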;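 note: 0% = tunicamycin plus vehicle and 100% = wells lacking tunicamycin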
UPR CHOP confirm: apoptotic UPR (CHOP) activation, confirmed; CHO-CHOP cells, CHOP-luciferase reporter luminescence; percent of tunicamycin response, DMSO as zero; 1,000 tested, 64% active; activation, % at 10 µM; shares compounds with UPR CHOP act; AID 463112; in the data active = activation above about 33%;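 note: 0% = DMSO wells and 100% = tunicamycin 10 µg/mL wells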
UPR XBP1 confirm: adaptive UPR (XBP1) activation, confirmed; shares compounds with UPR XBP1 act; CHO-XBP1 IRE1-XBP1 luciferase reporter, luminescence; activation, % at 20 µM; 1,000 tested, 63% active; AID 485299;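 active = reporter signal at least 30% of the positive control's activation in two or more of four replicate wells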;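 note: plate controls were DMSO negative control for no effect and tunicamycin 10 µg/mL positive control for full effect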
Active calls of the source: *; · = no result shown. Shown is part of a subset that was picked to be rich in hits.

SMILES | V-ATPase pHluor | CHOP inh | Tb MetRS inh | UPR CHOP act | UPR XBP1 act | CHOP confirm | UPR XBP1 confirm | others
O=C(NCCC1=CCCCC1)C1CCN(S(=O)(=O)c2ccc(Br)s2)CC1 | -2 | 40 | 0 | 2 | -1 | · | ·
N#C/C(=C\c1ccc([N+](=O)[O-])o1)C(=O)Nc1ccc(F)cc1 | 114* | 108* | 0 | 166* | -4 | 106* | · | UPR CHOP confirm=156*
CN1CCN(CCNC(=O)c2ccc(CS(=O)c3ccc(Br)cc3)o2)CC1 (stereo not drawn) | -1 | · | 0 | · | · | · | ·
COc1ccc(C(=O)NNC2=Nc3cccc4cccc2c34)cc1 | 0 | -15 | 1 | 2 | 4 | · | ·
CCCOC(=O)c1cccc(Nc2nc(-c3cccnc3)nc3ccccc23)c1 | 0 | 96* | 0 | 5 | 32* | 56 | 58*
CN(Cc1ccccc1)C(=O)C(C(=O)c1ccc(F)cc1)n1cc(Cl)ccc1=O (stereo not drawn) | -4 | 1 | 0 | 0 | -6 | · | ·
COc1cc(C(=O)NCCNC(=O)C2CCCNC2=O)cc(OC)c1OC (stereo not drawn) | -1 | 3 | -1 | 0 | -2 | · | ·
COc1ccc(-c2nn(-c3ccccc3)cc2/C=N/N2C(=O)CSC2=S)cc1 | 3 | 112* | 0 | 22 | 39* | 77* | 27*
COc1ccccc1Nc1nnc(SCC(=O)NC(=O)Nc2ccc3c(c2)OCCO3)s1 | 2 | 104* | 0 | -1 | 52* | 18 | 49*
COc1ccc(-c2onc(C)c2-c2cscn2)c(O)c1 | 6 | 33 | -1 | 0 | 0 | · | ·
Cc1ccc2nsnc2c1NC(=O)c1ccc(-c2cc(Cl)ccc2Cl)o1 | 2 | 101* | 0 | 34 | 96* | 62 | 104*
CCOC(=O)c1c(NC(C)=O)sc2c(OCC(O)CNC(C)(C)C)c(Br)ccc12 (stereo not drawn) | 4 | 105* | 0 | 1 | 62* | 62 | 111*
Cc1c(C(=O)NCc2ccccc2C(F)(F)F)sc(=O)n1Cc1ccc(F)cc1 | · | · | -1 | · | · | · | ·
S=C(c1ccc(-c2cc(Cl)ccc2Cl)o1)N1CCCCC1 | -3 | 17 | 0 | 2 | -1 | · | ·
Cc1ccc(-c2nn(CC(=O)NCc3cc(-c4nn(C)c(=O)c5ccccc45)ccc3C)c(=O)c3ccccc23)cc1 | -2 | 106* | 0 | 12 | 81* | 93* | 61*
Cn1ccc2c(-c3cccc(C=O)c3)cc3c(c21)C1CCC3O1 (stereo not drawn) | · | · | 0 | · | · | · | ·
COc1ccc(NC(=O)c2cc3c(=O)n(C)c4ccccc4c3n2C)cc1Cl | -2 | 101* | 0 | 2 | 32* | -67 | 72*
COc1cc(OC)cc(C(=O)N[C@H](C(=O)Nc2nc(-c3cc(OC)ccc3OC)cs2)C(C)C)c1 | 0 | 33 | 0 | 0 | 1 | · | ·
O=c1cc(C(Cl)(Cl)Cl)oc2c1ccc1ccccc12 | -3 | 100* | 0 | 47* | 163* | -10 | 286* | UPR CHOP confirm=33*
NC(=O)CC(NC(=O)Cc1cccc2ccccc12)c1ccc(NCCOc2ccccc2)c([N+](=O)[O-])c1 (stereo not drawn) | 1 | 101* | -1 | 2 | 48* | 112* | 39*
CC(=O)Nc1ccc(NC(=O)CCOc2ccccc2C)cc1 | 1 | · | 0 | 1 | 5 | · | ·
COc1ccc2nc(SCC(=O)NCCc3ccccc3)[nH]c2c1 | -1 | 16 | 0 | 2 | 0 | · | ·
Cc1cc(NC(=O)CSc2ccc(-c3nc4cc(C)c(C)cc4[nH]3)cn2)no1 | -2 | 104* | 0 | 4 | 58* | 15 | 31*
COc1ccc(-c2[nH]c(-c3ccc(Cl)cc3)nc2SCC(=O)Nc2nccs2)cc1 | 0 | 98* | 0 | 1 | 46* | 33 | 12
COc1ccccc1-c1cn[nH]c1-c1ccc(OCc2ccc([N+](=O)[O-])cc2)cc1O | 0 | 99* | 1 | -1 | 42* | -11 | 19
SMILES | V-ATPase pHluor | CHOP inh | Tb MetRS inh | UPR CHOP act | UPR XBP1 act | CHOP confirm | UPR XBP1 confirm | others
Cc1cccc(OCc2n(CC(=O)OC3CC(C)CCC3C(C)C)c3ccccc3[n+]2C)c1 (stereo not drawn) | -1 | 109* | 0 | 12 | 32* | 78* | 29
Cc1cccc(C(=O)O/N=C(\N)c2cccc([N+](=O)[O-])c2)c1 | 4 | -4 | -1 | 3 | 1 | · | ·
COc1cccc(-c2noc(CCC(=O)Nc3cccnc3)n2)c1 | 0 | 15 | -1 | 4 | 0 | · | ·
Cn1c(=O)n(Cc2ccccc2)c(=O)c2c1nc1n2CCCN1Cc1ccccc1 | -4 | 46 | -1 | 0 | -3 | · | ·
O=C(Nc1ccc(F)cc1)C1C2CCC3C(CCC21)C3(Cl)Cl (stereo not drawn) | -6 | 31 | 0 | 4 | -2 | · | ·
O=S(=O)(c1ccc(F)cc1)c1nc(-c2ccco2)oc1NCCCn1ccnc1 | 3 | · | 0 | · | · | · | ·
Cc1ccc2c(c1)c1c(n2CC(O)CNC(CO)(CO)CO)CCCC1 (stereo not drawn) | -4 | 11 | 0 | -1 | -3 | · | ·
Cc1ccc(S(=O)(=O)N2C[C@H]3C(=O)C[C@@H](c4cccs4)N(S(=O)(=O)c4ccc(C)cc4)[C@H]3C[C@H]2c2ccccc2)cc1 | · | · | -1 | · | · | · | ·
COc1ccc(OC)c2sc(NC(=O)c3ccc(Cl)s3)nc12 | 4 | 103* | -1 | 4 | 97* | 86* | 26
CC1=CC2=NC(=O)/C(=C\c3cc(C)n(-c4ccc(F)cc4)c3C)C(=N)N2O1 | 5 | 5 | -1 | 2 | 6 | · | ·
O=C(NCC1OCCc2ccccc21)c1ccc(NC(=O)c2ccc(Cl)cc2)cc1 (stereo not drawn) | 1 | 103* | 0 | 2 | 38* | 57 | 25
O=C(Cn1c2ccc(F)cc2c2nc3n(c(=O)c21)CCS3)Nc1ccc(Cl)cc1F | -2 | 96* | 0 | -1 | 82* | 19 | 34*
CCN(CC)CCn1c(SCC(=O)Nc2ccc(F)cc2)nc2c(sc3ccccc32)c1=O | · | 104* | · | 9 | 166* | 90* | 228*
CC(C)CCn1c(=O)c(C(=O)N/N=C/c2cccc(F)c2)c(O)c2ccccc21 | 4 | 106* | 0 | 6 | 37* | 90* | 4

Screening results from PubChem.
